M1 ag: activates the M1 muscarinic receptor. CHO-M1 cells, Fluo-4 calcium fluorescence, agonist mode; hits give high values. B-score at 10 µM. hit rate 3% among 64,000;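 active = fluorescence rise, raw or as B-score row- and column-corrected plate score, outside the 99.7% band of its plate's samples, either direction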
BAP1 block: blocks human BAP1 ubiquitin-AMC hydrolysis; Q92560; recombinant BAP1, Ub-AMC hydrolysis fluorescence kinetic; hits give low values; calls only at 20 µM; hit rate 0.48% among 72,000; AID 436;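 active = activity remaining at or below 50% of control, provided the compound also passes the data quality filters; inactive = the rest, including low values that fail the filters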
HEK293 NFkB inh: lowers PMA/ionomycin-induced NF-kB signal in HEK293 cells. inhibition, % at 3 µM. HEK-293 NF-kB luciferase reporter, luminescence. hit rate 0.21% among 62,000;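 active = inhibition above the mean of all tested compounds plus 3 SD, cut at about 40% in these data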
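System – HEK-293 cells with stable firefly luciferase reporter driven by four HIV NF-kB elements · Doses – one dose, 3 µM · Schedule – 1 h compound pre-incubation, 16 h PMA/ionomycin at 37 °C · Technique – luminescence from luciferase substrate reagent · Measure – percent inhibition normalized per plate to DMSO and reference-inhibitor controls · Replicates – tested once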
DAT uptake mod: modulates human dopamine transporter uptake under cocaine | LLC-PK1 hDAT cells, [14C]-dopamine uptake with cocaine IC80; actives deviate in either direction | AID 449768 | hit rate 1.3% among 110,000 | B-score at 10 µM;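 active = Z score or B-score, a plate-position-corrected score, falls beyond the plate's 99.7% confidence bounds, in either direction; inactive = both scores lie inside the 99.7% bounds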
D1 allo mod: allosteric modulators of human D1 dopamine receptor; HEK293 D1, CRE-luciferase, dopamine EC30 potentiation; actives deviate in either direction; B-score at 10 µM; hit rate 5.9% among 58,000;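 active = luminescence count or its row- and column-corrected plate score outside the 99.7% band of the plate's sample wells, on either side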
Target sequence (P21728 whole entry, looked up): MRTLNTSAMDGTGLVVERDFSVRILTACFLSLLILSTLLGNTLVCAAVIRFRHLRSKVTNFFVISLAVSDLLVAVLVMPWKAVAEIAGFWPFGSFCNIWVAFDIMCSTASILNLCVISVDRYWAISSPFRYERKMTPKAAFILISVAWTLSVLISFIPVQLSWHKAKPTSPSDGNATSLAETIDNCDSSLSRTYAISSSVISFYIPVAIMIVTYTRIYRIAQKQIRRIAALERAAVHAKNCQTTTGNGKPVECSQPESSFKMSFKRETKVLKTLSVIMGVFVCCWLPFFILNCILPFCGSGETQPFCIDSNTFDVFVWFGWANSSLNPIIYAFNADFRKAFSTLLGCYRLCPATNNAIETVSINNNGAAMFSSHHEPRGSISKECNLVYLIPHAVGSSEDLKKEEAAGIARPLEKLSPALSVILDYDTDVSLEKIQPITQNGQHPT
M1 antag: antagonists of rat M1 muscarinic receptor; CHO-M1 cells, Fluo-4 calcium, ACh EC80 antagonist mode; hits give low values; hit rate 3.4% among 64,000; B-score at 10 µM;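 active = calcium fluorescence response, raw or row-and-column corrected B-score, differing from the plate sample mean either way at a set confidence level, mostly lower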
A number is an active result; . = inactive; / = no result shown; + = active, no number. Most compounds without a hit are left out; they make up all but 7.2% or so of the library.

SMILES | M1 ag | BAP1 block | HEK293 NFkB inh | DAT uptake mod | D1 allo mod | M1 antag
Cc1ccc2nc(NCCCO)nc(-c3ccccc3)c2c1 | / | / | / | 3.1 | / | /
Nc1nonc1C(=O)NCCNCc1cc(Br)ccc1OCc1ccccc1F | 2.8 | . | . | . | -3.3 | .
COc1nc(C)ccc1-c1noc(-c2ccccn2)n1 | . | . | . | . | -4.1 | .
Cc1nnc(N2C(=O)C(O)=C(C(=O)c3ccco3)C2c2ccc(F)cc2)s1 (stereo not given) | 18 | . | . | . | . | .
CCN(CC)C(=O)C1CCN(S(=O)(=O)c2ccc3oc4ccccc4c3c2)CC1 | . | . | . | 2.26 | . | .
O=S1(=O)Nc2c(ccc3cccnc23)-c2ccccc21 | . | . | . | . | -3.6 | .
Cc1ccc(C(=O)NNC(=O)C2CCCN(c3ncccn3)C2)cc1 (stereo not given) | / | / | / | 6.6 | / | /
Cc1ccc(C)c(NC2=C(Cl)C(=O)N(c3cccc(C)c3C)C2=O)c1 | / | . | / | / | / | /
CCCC(=O)Nc1ccc2oc(-c3ccc(OC)c(Br)c3)nc2c1 | . | / | . | . | -2.6 | .
Cc1ccc2cccc(Oc3cnccn3)c2n1 | . | . | . | -1.9 | . | .
CCCCN(CC)Cc1ccc(CNC(=O)Nc2ccc(F)cc2)o1 | / | / | / | -5.5 | / | /
O=C(c1cccc(Br)c1)N1CCN(C(=O)N2CCOCC2)CC1 | / | / | / | . | / | /
Cc1cc(C(=O)NCc2cc(C)n(C)n2)sc1-c1ccccc1 | 3 | . | . | . | -3.2 | .
CC(=O)N1CCc2cc(S(=O)(=O)NC3CCCc4ccccc43)ccc21 (stereo not given) | . | . | . | . | / | .
CC1(C)CC(=O)C2=C(C1)OC(N)=C(C#N)C2C#Cc1ccccc1 (stereo not given) | . | . | . | . | . | .
CCCCNC(=O)Nc1ccnn1C1CCCCC1 | . | . | . | . | . | 2.4
N#Cc1cccc2cnccc12 | . | . | . | -2.9 | . | .
Cc1ccccc1CN(c1ccc(C(=O)N2CCc3ccccc3C2)cc1)S(C)(=O)=O | / | / | / | -3.2 | / | /
Cc1ccc(-c2nc3ccccc3n3nnnc23)cc1 | . | . | . | . | . | .
Cc1cc(N)n2nc(-c3ccccc3)cc2n1 | . | . | / | / | -3.4 | .
O=C(Nc1nc(-c2ccc(Oc3ccccc3)cc2)cs1)c1cc(Cl)ccc1[N+](=O)[O-] | / | . | / | / | / | /
CCn1c(=O)c2cc(C(=O)N3CCN(C(=O)c4ccco4)CC3)sc2c2ccccc21 | 5.2 | + | . | . | . | .
CC(C)NC(=O)COc1ncnc2sccc12 | / | / | / | . | / | /
O=C(CSc1ccc2nnc(-c3ccc(Cl)cc3)n2n1)N1CCCC1 | . | . | . | . | 5.6 | .
COc1cccc(-c2noc(CCC(=O)Nc3cccnc3)n2)c1 | . | . | . | . | . | .
SMILES | M1 ag | BAP1 block | HEK293 NFkB inh | DAT uptake mod | D1 allo mod | M1 antag
CCCCCn1c(=O)[nH]c2cc(C(=O)NCCCN(CC)CC)ccc2c1=O | / | / | . | -3.7 | . | /
CC(C)Oc1cc2oc(=O)c3c(c2cc1Cl)CCC3 | . | . | . | . | . | .
CC(=O)c1cc(C(c2csc(C(C)=O)c2)c2csc(C(C)=O)c2)cs1 | / | / | / | . | / | /
Cc1nc2sc(C(c3ccc(Br)cc3)N3CC(C)OC(C)C3)c(O)n2n1 (stereo not given) | . | . | . | 2.6 | . | .
O=S(=O)(c1ccc2oc3ccccc3c2c1)N1CCCC1 | / | / | / | . | / | /
O=C(CSc1ccc2nnc(-c3cccnc3)n2n1)N1CCc2ccccc21 | -2.9 | . | . | / | . | .
CCOC(=O)c1c(NC(=O)CSc2n[nH]c(-c3ccco3)n2)sc(C)c1C | . | . | . | . | 6.9 | .
CCOC(=O)c1sc(NC(=O)CSc2nnc(C(C)C)n2CC)nc1C | . | . | . | 2.5 | . | .
CCc1cc2c(=O)c(-c3cscn3)coc2cc1OC(C)=O | / | . | / | / | / | /
COc1cc(S(=O)(=O)N2CCCCC2)ccc1NC=O | . | / | / | / | -4.2 | .
O=C(Nc1nc(-c2cccc3ccccc23)cs1)c1ccccc1Cl | / | . | / | / | / | /
CCCCCc1c(C)nc(N2CCc3ccccc32)[nH]c1=O | . | / | . | . | . | 1.5
CSC1=NCCN1C(=O)c1cccc(Br)c1 | . | . | . | . | . | .
COc1ccc(NC2OC(C(O)CO)C(O)C2O)cc1 (stereo not given) | / | . | / | / | / | /
O=C(Nc1nc(-c2cccs2)cs1)c1ccc(Cc2ccccc2)cc1 | / | . | / | / | / | /
COc1ccccc1N1CCN(C(=O)CSc2nc(-c3ccccc3)cc(=O)[nH]2)CC1 | . | . | . | . | . | .
O=C(CCN1C(=O)c2ccccc2C1=O)Oc1ccc(C(=O)O)cc1 | / | . | / | / | / | /
CCOC(=O)C1CCCN(C(=O)c2cc(=O)c3ccccc3o2)C1 (stereo not given) | . | . | . | . | . | .
CCOC(=O)c1sc(NC(=O)c2c(C)nn(Cc3ccccc3)c2C)cc1C | . | / | . | . | -3.2 | .
CSc1oc(-c2ccco2)nc1S(=O)(=O)c1ccccc1 | . | . | . | . | / | .
COc1ccc(CNC(=O)C2CC(c3ccc(OC)cc3)=NO2)cc1 (stereo not given) | . | . | . | -3.4 | . | .
Cc1ccc(S(=O)(=O)Nc2ccc3nc(-c4cccn4C)[nH]c3c2)cc1 | . | . | . | -2.9 | . | .
Cn1c(=N)c(S(=O)(=O)c2ccc(Cl)cc2)cc2c(=O)n3ccccc3nc21 | . | . | . | / | 4.8 | .
Cc1cccc2cc(CN(Cc3ccco3)C(=O)NC3CCCCC3)c(=O)[nH]c12 | . | . | . | 2.4 | . | .
c1cncc(-c2cnc3ccccc3n2)c1 | / | . | / | / | / | /
SMILES | M1 ag | BAP1 block | HEK293 NFkB inh | DAT uptake mod | D1 allo mod | M1 antag
CCCC(=O)Nc1cnc(NC(=O)c2cccc(F)c2)cc1C | . | . | . | . | -3.1 | .
CCN(CC)C(=O)CSc1nnc(-c2ccccc2)n1N | . | / | . | . | . | 2.4
Cc1ccc(Nc2ncnc3nc[nH]c23)cc1Cl | . | . | . | . | -3.5 | .
CCCCCCCC/C=C\CCCCCCCC(=O)NCCc1ccc(O)c(O)c1 | / | + | / | / | / | /
Cc1ccc(C)n1-n1c(C)nc2scc(-c3cccs3)c2c1=O | . | . | . | . | . | .
CC1(C)CN=C(N2CCN(C3=NCC(C)(C)S3)CC2)S1 | . | . | . | / | . | -6.3
CCc1nnc(NC(=O)c2cc3ccccc3oc2=O)s1 | . | . | . | -8.9 | . | .

Compound activity: PubChem, several laboratories
